Measured values as given in ChEMBL document CHEMBL4041463, “Pyrazolo[1,5-a]pyridine-3-carboxamide hybrids: Design, synthesis and evaluation of anti-tubercular activity” (Eur J Med Chem, 2017).
Values after ≈ are worked out from the molar mass of the structure shown.

Tested on: Mycobacterium tuberculosis
Assay: Antitubercular activity against Mycobacterium tuberculosis H37Rv measured on day 7 post dose by microplate alamar blue assay
Assay type: functional
Conditions: 168 h
Outline: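 MABA against H37Rv in 7H12 medium, two-fold dilutions, final 0.05–5 or 0.004–1 µg/mL (DMSO stocks 5 or 2 mg/mL). Inoculum 2×10⁵ cfu/mL, 37 °C. On day 7, Tween 80 and Alamar Blue added; fluorescence (ex 530/em 590) read after 16–24 h. MIC = interpolated lowest concentration giving ≥90% fluorescence reduction versus bacteria-only controls. INH and RIF as controls.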

Row | SMILES | MIC90 [µg/mL]
1 | CCc1nn2ccc(Cl)cc2c1C(=O)NCc1ccc(-c2ccc(OC(F)(F)F)cc2)nc1 | 0.2 (≈ 0.421 µM)
2 | CCc1nn2ccc(Cl)cc2c1C(=O)NCC1CCN(CC23CC4CC(CC(C4)C2)C3)CC1 | > 1
3 | Cc1ccn2nc(C)c(C(=O)NCc3ccc(N4CCC(Oc5ccc(OC(F)(F)F)cc5)CC4)cc3)c2c1 | 0.006 (≈ 0.0111 µM)
4 | CCc1nn2ccc(Cl)cc2c1C(=O)NC/C=C(\C)CCC=C(C)C | 0.17 (≈ 0.472 µM)
5 | Cc1ccn2nc(C)c(C(=O)NCc3ccc(OC(F)(F)F)cc3)c2c1 | 0.91 (≈ 2.5 µM)
6 | NNC(=O)c1ccncc1 [ISONIAZID] | 0.1 (≈ 0.729 µM)
7 | CO[C@H]1/C=C/O[C@@]2(C)Oc3c(C)c(O)c4c(O)c(c(/C=N/N5CCN(C)CC5)c(O)c4c3C2=O)NC(=O)/C(C)=C\C=C\[C@H](C)[C@H](O)[C@@H](C)[C@@H](O)[C@@H](C)[C@H](OC(C)=O)[C@@H]1C [RIFAMPIN] | 0.003 (≈ 0.00365 µM)
